Data taken from ChEMBL document CHEMBL2169867, “Novel β-amino acid derivatives as inhibitors of cathepsin A” (J Med Chem, 2012).
pIC50: −log10 of the molar value.

How the values were obtained:
[1] = molecular target: T1, Lysosomal protective protein (Homo sapiens, UniProt P10619); experiment: Inhibition of human recombinant Myc-His10-tagged cathepsin A expressed in baculovirus infected Sf9 cells using BodipyFL labeled bradykinin as substrate incubated for 15 mins prior to substrate addition measured after 15 mins by fluorimetric analysis
T1 sequence (P10619 whole entry): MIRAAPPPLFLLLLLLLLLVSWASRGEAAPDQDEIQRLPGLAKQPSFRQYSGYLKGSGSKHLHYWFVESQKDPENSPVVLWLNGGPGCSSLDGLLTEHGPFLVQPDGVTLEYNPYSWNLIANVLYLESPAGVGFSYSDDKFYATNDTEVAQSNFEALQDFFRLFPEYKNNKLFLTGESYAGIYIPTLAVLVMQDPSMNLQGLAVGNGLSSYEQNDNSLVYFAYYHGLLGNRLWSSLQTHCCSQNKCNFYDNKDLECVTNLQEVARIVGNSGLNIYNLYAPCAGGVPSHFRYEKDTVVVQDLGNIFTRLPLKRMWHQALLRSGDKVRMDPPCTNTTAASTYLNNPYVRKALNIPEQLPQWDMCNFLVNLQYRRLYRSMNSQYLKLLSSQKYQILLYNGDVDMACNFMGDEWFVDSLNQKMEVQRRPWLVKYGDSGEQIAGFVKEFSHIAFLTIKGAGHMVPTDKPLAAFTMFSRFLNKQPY

[2] = Permeability across human Caco2 cells; type: ADME, cell-based; conditions: Caco-2, read-out: permeability
Neprilysin = Neprilysin (Homo sapiens, UniProt P08473); experiment: Inhibition of human recombinant NEP using Mca-RPPGFSAFK(Dnp)-OH as substrate incubated for 15 mins prior to substrate addition measured after 20 to 30 mins by fluorimetric analysis
In short: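 Recombinant human NEP and inhibitor preincubated 15 min at room temperature in reaction buffer, then substrate added. Fluorescence read after 20-30 min at room temperature. % inhibition and IC50 calculated against internal high and low controls.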

[3] = molecular target: Cathepsin A (Homo sapiens); experiment: Inhibition of cathepsin A
CYP3A4 = CYP3A4 (Homo sapiens, UniProt P08684); experiment: Induction of CYP3A4 relative to control; type: ADME; conditions: human
Chain of CYP3A4 (P08684 whole entry): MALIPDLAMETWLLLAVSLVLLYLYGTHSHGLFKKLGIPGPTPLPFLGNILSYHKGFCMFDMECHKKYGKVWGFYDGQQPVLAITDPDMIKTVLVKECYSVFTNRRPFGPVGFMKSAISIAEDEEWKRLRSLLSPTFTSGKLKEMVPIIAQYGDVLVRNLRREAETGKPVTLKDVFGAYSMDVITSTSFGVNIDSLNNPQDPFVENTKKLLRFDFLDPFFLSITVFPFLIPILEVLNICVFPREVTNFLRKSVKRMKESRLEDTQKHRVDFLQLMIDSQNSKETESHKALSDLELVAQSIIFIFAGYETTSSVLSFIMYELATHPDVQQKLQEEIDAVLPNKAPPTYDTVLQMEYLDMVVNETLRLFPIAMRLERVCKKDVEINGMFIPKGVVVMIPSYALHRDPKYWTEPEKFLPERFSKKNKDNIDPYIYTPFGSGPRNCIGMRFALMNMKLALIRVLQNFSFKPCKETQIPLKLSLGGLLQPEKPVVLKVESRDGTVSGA

Chain of Neprilysin (P08473 whole entry): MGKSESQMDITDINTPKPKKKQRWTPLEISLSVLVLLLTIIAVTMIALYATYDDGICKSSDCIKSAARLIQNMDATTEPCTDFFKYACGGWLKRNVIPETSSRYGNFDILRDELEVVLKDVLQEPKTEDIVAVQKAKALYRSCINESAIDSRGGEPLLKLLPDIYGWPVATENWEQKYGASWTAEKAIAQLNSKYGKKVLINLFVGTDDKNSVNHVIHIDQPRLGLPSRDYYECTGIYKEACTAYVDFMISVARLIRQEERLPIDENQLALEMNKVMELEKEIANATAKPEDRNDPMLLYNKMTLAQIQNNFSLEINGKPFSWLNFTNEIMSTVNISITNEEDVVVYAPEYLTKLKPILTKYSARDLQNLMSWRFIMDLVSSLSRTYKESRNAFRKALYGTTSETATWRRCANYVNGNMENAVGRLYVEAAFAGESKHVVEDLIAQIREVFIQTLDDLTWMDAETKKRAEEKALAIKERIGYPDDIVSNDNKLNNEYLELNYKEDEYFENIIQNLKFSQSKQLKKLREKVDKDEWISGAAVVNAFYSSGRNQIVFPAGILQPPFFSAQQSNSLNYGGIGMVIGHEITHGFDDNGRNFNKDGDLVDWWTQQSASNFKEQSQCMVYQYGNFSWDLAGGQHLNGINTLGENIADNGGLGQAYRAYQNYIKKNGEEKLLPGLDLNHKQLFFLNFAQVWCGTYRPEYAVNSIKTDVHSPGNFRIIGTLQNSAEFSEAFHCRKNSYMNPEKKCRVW

Compound	pIC50 [1]	other results
Cc1ccccc1[C@H](CC(=O)O)NC(=O)c1cc(OC[C@@H](O)C(C)(C)C)n(-c2ccccc2F)n1	8.00	–
Cc1ccccc1[C@H](CC(=O)O)NC(=O)c1cc(=O)n(-c2cccc(F)c2)[nH]1	7.23	–
O=C(O)CC(NC(=O)c1cc(=O)n(-c2ccccc2F)[nH]1)c1ccccc1 (racemic)	6.65	–
CC(C)(C)[C@H](O)COc1cc(C(=O)N[C@@H](CC(=O)O)c2ccc(Cl)cc2Cl)nn1-c1ccccc1F	7.15	–
COc1cn(-c2ccccc2)nc1C(=O)N[C@@H](CC(=O)O)c1ccccc1C	7.00	–
Cc1ccccc1[C@H](CC(=O)O)NC(=O)c1cc(=O)n(-c2cccc(Cl)c2)[nH]1	6.99	–
COc1c(F)c(C(=O)N[C@@H](CC(=O)O)c2ccccc2C)nn1-c1ccccc1F	7.52	–
CC(C)(C)C(=O)COc1cc(C(=O)N[C@@H](CC(=O)O)c2ccc(Cl)cc2Cl)nn1-c1ccccc1F	7.22	Papp [2]: > 2 ×10⁻⁶ cm/s
COc1ccccc1[C@H](CC(=O)O)NC(=O)c1cc(=O)n(-c2ccccc2F)[nH]1	6.45	–
O=C(O)CC(NC(=O)c1cc(=O)n(-c2ccccc2)[nH]1)c1cccc(Cl)c1Cl (racemic)	7.00	pIC50 (Neprilysin): > 7.22
Cc1ccc([C@H](CC(=O)O)NC(=O)c2cc(=O)n(-c3ccccc3F)[nH]2)cc1	6.56	–
Cc1ccccc1[C@H](CC(=O)O)NC(=O)c1cc(=O)n(-c2ccc(F)cc2)[nH]1	7.06	–
O=C(O)CC(NC(=O)c1cc(=O)n(-c2ccc(F)cc2F)[nH]1)c1cccc(Cl)c1Cl (racemic)	6.92	–
Cc1ccc(F)cc1C(CC(=O)O)NC(=O)c1cc(=O)n(-c2ccccc2F)[nH]1 (racemic)	7.12	–
Cc1ccccc1[C@@H](CC(=O)O)NC(=O)c1cc(=O)n(-c2ccccc2)[nH]1	5.11	–
Cc1ccccc1[C@H](CC(=O)O)NC(=O)c1nn(-c2ccccc2)cc1O	6.96	–
Cc1ccccc1[C@H](CC(=O)O)NC(=O)c1cc(OCC2CC2)n(-c2ccccc2F)n1	7.82	pIC50 (Neprilysin): 4.57; pIC50 [3]: 7.82; Emax (CYP3A4): 72%
Cc1ccccc1[C@H](CC(=O)O)NC(=O)c1cc(=O)n(-c2ccccc2)[nH]1	7.15	–
Cc1ccccc1[C@H](CC(=O)O)NC(=O)c1cc(=O)n(-c2ccccc2Cl)[nH]1	7.24	–
Cc1ccc(C)c(-n2[nH]c(C(=O)NC(CC(=O)O)c3ccc(F)cc3)cc2=O)c1 (racemic)	5.27	–
COc1c(Cl)c(C(=O)N[C@@H](CC(=O)O)c2ccccc2C)nn1-c1ccccc1F	6.96	–
O=C(O)C[C@H](NC(=O)c1cc(=O)n(-c2ccccc2F)[nH]1)c1ccccc1C(F)(F)F	6.43	–
O=C(O)CC(NC(=O)c1cc(=O)n(-c2ccccc2)[nH]1)c1ccc(Oc2ccccc2)cc1 (racemic)	6.70	–
CCOc1cc(C(=O)N[C@@H](CC(=O)O)c2ccccc2C)nn1-c1ccccc1F	7.82	pIC50 [3]: 7.82; Emax (CYP3A4): 51%
O=C(O)CC(NC(=O)c1cc(=O)n(-c2ccccc2F)[nH]1)c1ccc(-c2ccc(F)cc2)cc1 (racemic)	7.60	–
Cc1cccc([C@H](CC(=O)O)NC(=O)c2cc(=O)n(-c3ccccc3F)[nH]2)c1	6.60	–
O=C(O)CC(NC(=O)c1cc(=O)n(-c2ccc(Cl)cc2)[nH]1)c1cc(Cl)ccc1Cl (racemic)	< 4.52	pIC50 (Neprilysin): 6.52
Cc1ccccc1[C@H](CC(=O)O)NC(=O)c1cc(OCC(=O)C(C)(C)C)n(-c2ccccc2F)n1	8.52	Papp [2]: > 2 ×10⁻⁶ cm/s
Cc1ccc(C)c(-n2[nH]c(C(=O)NC(CC(=O)O)c3ccc(-c4ccccc4)cc3)cc2=O)c1 (racemic)	6.10	–
